The source made the active and inactive calls. No cut-off for these calls is given here.
Columns and labels:
HepG2 [1] = assay: Inhibition of TNFalpha-induced NFkappaB (unknown origin)-dependent transcriptional activity expressed in human HepG2 cells at 1 uM incubated for 1 hr prior to TNFalpha induction measured after 6 hrs by dual-luciferase reporter gene assay; format: cell-based
Outline: (§1)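 HepG2 cells in DMEM with 10% FBS were lipofectamine-transfected with 10 ng/well pGL4.32 NF-κB-Luc plus Renilla control. Compound in DMSO was given in fresh medium for 1 h at 37 °C, then TNFα (final 20 ng/ml) for 6 h. Cells were lysed in passive lysis buffer. Firefly light units were normalized to Renilla; one-way ANOVA.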

HepG2 [2] = assay: Cytotoxicity against human HepG2 cells assessed as cellular growth at 50 uM incubated for 1 hr prior to TNF alpha stimulation measured after 48 hrs by SRB assay; format: functional
Outline: (§2)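 HepG2 cells in DMEM with 10% FBS and penicillin/streptomycin were allowed to adhere 24 h, and a T0 plate was fixed. Compound was given for 1 h at 37 °C, with or without 20 ng/ml TNFα, then 48 h more. Cells were stained with 0.4% SRB for 30 min at RT, washed in 1% acetic acid, and solubilized in 10 mM Tris. OD read at 515 nm; one-way ANOVA.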

HepG2 [3] = assay: Cytotoxicity against human HepG2 cells assessed as cellular growth at 50 uM after 48 hrs by SRB assay in absence of TNFalpha; format: functional; outline: as §2
HepG2 [4] = assay: Inhibition of TNFalpha-induced NFkappaB (unknown origin)-dependent transcriptional activity expressed in human HepG2 cells at 0.1 to 10 uM incubated for 1 hr prior to TNFalpha induction measured after 6 hrs by dual-luciferase reporter gene assay; format: cell-based; outline: as §1

| SMILES | inhibition (HepG2 [1]) | Activity (HepG2 [2]) [%] | Activity (HepG2 [3]) [%] | inhibition (HepG2 [4]) |
| --- | --- | --- | --- | --- |
| Oc1ccc(Br)cc1CN1CCN(c2ncnc3ccccc23)CC1 | Active | -29.9 | -22 |  |
| c1ccc2c(NCCc3ccc4c(c3)OCO4)ncnc2c1 | Active | -28.1 | -20.1 |  |
| Nc1ccc2ncnc(NCCc3ccc(Oc4ccccc4)cc3)c2c1 |  |  |  | Active |
| c1ccc(-c2nc(NCCc3ccc4c(c3)OCO4)c3ccccc3n2)cc1 | Active | -46.8 | -30.7 |  |
| Oc1ccccc1CN1CCN(c2ncnc3ccccc23)CC1 | Active | -26 | -21.7 |  |
| c1ccc(CN2CCN(c3ncnc4ccccc34)CC2)cc1 | Active | -17.6 | -16.7 |  |
| Oc1ccc(CN2CCN(c3ncnc4ccccc34)CC2)cc1 | Active | -13.3 | -5.3 |  |
